The text below walks through data of ChEMBL document CHEMBL5096213 (Bioorg Med Chem, 2022).

pKd: −log10 of the molar value. Some results are limits rather than exact numbers.

The nature of series [1]: Binding affinity to Mycobacterium tuberculosis PanD assessed as dissociation constant by isothermal titration calorimetry. In a few lines:
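ITC at 20 °C, 100 μM Mtb PanD titrated with 2 mM ligand, after desalting into 50 mM Tris pH 7.5. Buffer-versus-compound heats subtracted. KD obtained by least-squares fit of the binding isotherm to a single-site model.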

Series [2] in a line: Cytotoxicity against African green monkey Vero cells assessed as cell viability at 1.5 mM incubated for 24 hrs by XTT assay. It counts as toxicity, cell-based. The following applies: chlorocebus sabaeus, read-out: Activity. In a few lines: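 Vero cells in EMEM with 10% FBS and penicillin/streptomycin were seeded at 500–1000 cells/well. They were dosed from DMSO stocks (final DMSO 0.5%) over 20 μM to 1.5 mM and incubated 24 h at 37 °C, 10% CO2. XTT was added 2 h before read-out at 450 nm, with 660 nm background. Viability was blank-subtracted and normalized to DMSO-only wells as 100%. Values are the mean of two technical replicates.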
In general terms: Formazan colour is commonly taken as a measure of viable cells.

The test system of series [3] is Mycobacterium tuberculosis. Put plainly: Binding affinity to Mycobacterium tuberculosis PanD assessed as change in entropy by isothermal titration calorimetry. In a few lines: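 Mtb PanD (100 μM) in 50 mM Tris pH 7.5 titrated with 2 mM ligand by ITC at 20 °C. Buffer-versus-compound control heats subtracted. Isotherm fitted by least squares to a single-site binding model, which yields the thermodynamic parameters.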
(Isothermal titration calorimetry measures the heat released or taken up as one component is titrated into another.)

In general, pKd refers to −log10 of the Kd, conventionally taken in molar units. For `CCCNc1nccnc1C(=O)O`, in series [1], the pKd was 5.15. Further, in series [2], the viability at 24 h, 1500 µM was 50%. Further, the TdeltaS in series [3] is -5.7 kcal/mol.
Turning to `O=C(O)c1nccnc1Nc1ccccc1`, the pKd in series [1] is 4.33. Besides, the TdeltaS in series [3] was -2.5 kcal/mol.
`Nc1nccnc1C(=O)O`: in series [1], the negative-log Kd (pKd) was 4.40. In addition, in series [2], the viability at 24 h, 1500 µM worked out at 50%. Moreover, in series [3], the TdeltaS is -0.7 kcal/mol.
Take `Nc1cnc(C(=O)O)cn1`: the negative-log Kd (pKd) in series [1] was 4.43. Further, the viability at 24 h, 1500 µM in series [2] was 50%. In addition, the TdeltaS in series [3] was found to be 0.6 kcal/mol.
Take `CC(C)Nc1nccnc1C(=O)O`: the pKd in series [1] is less than 4.00. Besides, the viability at 24 h, 1500 µM in series [2] is 50%.
Consider `O=C(O)c1nccnc1NCc1ccccc1`, for which the viability at 24 h, 1500 µM in series [2] was 50%.
For the compound `O=C(O)c1cnccn1` [PYRAZINOIC ACID], the TdeltaS in series [3] was found to be 3 kcal/mol.
